Rows were chosen to be rich in hits. Some 4.4% of all compounds tested hit in one or more screens of this group.
MsrA inh: inhibitors of bovine MsrA; purified bovine MsrA, absorbance read-out; inhibition, % at 15.5 µM; 360,000 tested, 0.75% active; in the data active means inhibition above about 4.5%
m5-HT2A agonist: activates the mouse 5-HT2A serotonin receptor; P35363; CHO-K1 mHTR2A beta-arrestin complementation, luminescence; percent of 30 µM serotonin response; activation, % at 7.6 µM; 360,000 tested, 0.66% active; AID 624169;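 active means activation above a run cutoff, the mean activation of all tested compounds plus 3 SD, cut at about 14% in these data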
Target sequence (P35363 whole entry, looked up): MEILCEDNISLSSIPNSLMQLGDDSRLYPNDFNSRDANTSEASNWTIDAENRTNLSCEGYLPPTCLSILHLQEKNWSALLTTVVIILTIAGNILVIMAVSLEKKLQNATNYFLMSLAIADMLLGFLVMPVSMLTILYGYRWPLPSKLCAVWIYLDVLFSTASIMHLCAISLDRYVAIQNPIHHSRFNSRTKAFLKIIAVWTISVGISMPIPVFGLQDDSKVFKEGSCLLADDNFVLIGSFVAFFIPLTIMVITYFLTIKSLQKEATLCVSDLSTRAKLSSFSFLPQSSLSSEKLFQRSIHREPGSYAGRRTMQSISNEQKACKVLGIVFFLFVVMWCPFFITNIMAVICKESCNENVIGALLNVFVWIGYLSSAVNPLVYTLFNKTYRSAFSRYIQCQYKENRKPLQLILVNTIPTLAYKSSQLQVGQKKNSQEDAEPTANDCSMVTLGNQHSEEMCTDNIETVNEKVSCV
AHR activator: human AHR activation | P35869 | AHR-responsive luciferase reporter cells, luminescence | activation, % at 5 µM | 320,000 tested, 2.5% active | AID 2796; in the data active means activation above about 47%
AI-2 QS mod: modulators of Vibrio harveyi AI-2 quorum sensing system. Vibrio harveyi JMH597 AI-2 luminescence/OD600 ratio, 9 h; stronger effect = lower value; strain lacks LuxN and CqsS sensors; 0 = neutral-control median. activity change, % at 7.5 µM. 300,000 tested, 0.4% active; in the data active means activity change below about -75%, passing the limit was not always enough; inconclusive means no clear call, values can overlap the other calls;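 further: luminescence divided by OD600 gain over 9 h not by final OD600 alone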
bovine MsrA act: activators of bovine methionine sulfoxide reductase A. purified bovine MsrA, absorbance read-out. activation, % at 10.6 µM. 360,000 tested, 0.3% active. AID 602163; in the data active means activation above about 7.5%
TbMetRS inhib: blocks T. brucei methionyl-tRNA synthetase activity; 360,000 tested, 0.4% active; purified T. brucei MetRS, ATP depletion, Kinase-Glo luminescence; AID 624268; inhibition, % at 11.9 µM;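 active means inhibition above a per-plate cutoff of the control wells' mean inhibition plus 3 SD, cut at about 5.5% in these data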
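Dosing: 11.9 µM compound single dose, 0.9% DMSO; Assay system: purified T. brucei MetRS enzyme; Measured by: Kinase-Glo luciferase luminescence reporting remaining unconsumed ATP; Schedule: 15 min plus 2 h at 25 °C.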
Tb MetRS conf: confirmation of Trypanosoma brucei MetRS inhibitors; shares compounds with TbMetRS inhib; T. brucei MetRS enzyme, luminescence (ATP depletion); inhibition, % at 11.9 µM; 1,400 tested, 93% active; AID 624412; in the data active means inhibition above about 7%
Jurkat cytotox: counter-screen for T. brucei MetRS inhibitors: Jurkat cell cytotoxicity. shares compounds with TbMetRS inhib. Jurkat cells viability, ATP luminescence. inhibition, % at 8.3 µM. 1,400 tested, 12% active. AID 624413; in the data active means inhibition above about 15%
Tb MetRS inh FP: T. brucei MetRS inhibition, orthogonal assay | 1,400 tested, 44% active | purified T. brucei MetRS, fluorescence polarization | shares compounds with TbMetRS inhib | inhibition, % at 11.9 µM; in the data active means inhibition above about 17%
Large screens that a line does not name were inactive (follow-up assays come after a bar, where shown).

O=C(CNc1cccc2ccccc12)N/N=C/c1ccc(C(=O)O)cc1	none
CCc1ccc(/C(C)=N/NC(=O)C(O)c2ccccc2)s1 (centres undefined)	none
Cc1cc(OCCN2CCN(S(=O)(=O)c3ccccc3F)CC2)ccc1C(C)C	none (no result: AI-2 QS mod)
CC(C)(C)c1nc(SCC(=O)c2ccccc2)c2ccccc2n1	none
Clc1ccc(-c2nnc(Sc3nc4ccccc4o3)c3ccccc23)cc1	none
Cc1ccc(CCNC(=O)CCc2nc3ccccc3[nH]2)cc1	TbMetRS inhib 21 | Tb MetRS conf 37 | Jurkat cytotox inactive | Tb MetRS inh FP inactive
N/C(=N\OC(=O)COc1ccc(Cl)cc1)c1cccnc1	AI-2 QS mod inconclusive
Cc1sc2nc(CSC(C)C(=O)N(C)CC(=O)Nc3ccccc3C(F)(F)F)[nH]c(=O)c2c1C (centres undefined)	none
COc1ccc(N2CCN(C(=O)CCCCn3c(=O)[nH]c4ccsc4c3=O)CC2)cc1	TbMetRS inhib 6.7 | Tb MetRS conf 13 | Jurkat cytotox inactive | Tb MetRS inh FP inactive
c1ccc(Sc2ccncc2)cc1	none (no result: AHR activator, AI-2 QS mod)
N=c1sccn1CC(=O)NCc1ccc(Cl)cc1Cl	TbMetRS inhib 29 | Tb MetRS conf 51 | Jurkat cytotox inactive | Tb MetRS inh FP inactive
Cc1ccc(NC(=O)CN2CCN(C(=O)c3ccco3)CC2)cc1	none
Cc1cc(Cl)ccc1OCC(=O)NCC(=O)N/N=C/c1ccco1	TbMetRS inhib 6.8 | Tb MetRS conf 71 | Jurkat cytotox inactive | Tb MetRS inh FP 20
O=C(Nc1ccccc1Oc1ccccc1)[C@@H]1O[C@H](CO)[C@H](O)[C@H](O)[C@H]1O	none (no result: AHR activator, AI-2 QS mod)
CC(C)Nc1ccc(Nc2ccnc3cc4ccccc4cc23)cc1	TbMetRS inhib 85 | Tb MetRS conf 88 | Jurkat cytotox 80 | Tb MetRS inh FP 90
COc1ccc(CCC(=O)NCCc2nc3ccccc3[nH]2)cc1	TbMetRS inhib 9.4 | Tb MetRS conf 16 | Jurkat cytotox inactive | Tb MetRS inh FP inactive
CCN(CC)S(=O)(=O)c1ccc(OC)c(NC(=O)c2cc(=O)[nH]c3ccccc23)c1	none
COc1ccc(C(=O)C(=NNc2ccccc2)c2ccc(OC)cc2)cc1	none (no result: AHR activator, AI-2 QS mod)
O=C(CNC(=O)c1cccc(OC(F)F)c1)Nc1ccc(Cl)cc1	TbMetRS inhib 51 | Tb MetRS conf 70 | Jurkat cytotox inactive | Tb MetRS inh FP 32
Cc1cc(C)nc(NS(=O)(=O)c2ccc(NC(=O)Nc3ccccc3)cc2)n1	TbMetRS inhib 13 | Tb MetRS conf 16 | Jurkat cytotox inactive | Tb MetRS inh FP inactive
COc1ccc(OCCCC(=O)NCCc2nc3ccccc3[nH]2)cc1	TbMetRS inhib 48 | Tb MetRS conf 70 | Jurkat cytotox inactive | Tb MetRS inh FP 32
O=C(Nc1ccccc1)c1ccc(=O)n(Cc2ccc(F)c(F)c2)c1	TbMetRS inhib 9.6 | Tb MetRS conf 18 | Jurkat cytotox inactive | Tb MetRS inh FP inactive
O=[N+]([O-])c1ccc(/C=C/c2ccncc2)cc1	none
O=C(NCc1nc2ccccc2[nH]1)C1=C[C@H](c2csc3ccccc23)C[C@H](OCc2ccc(CO)cc2)O1	TbMetRS inhib 58 | Tb MetRS conf 93 | Jurkat cytotox inactive | Tb MetRS inh FP 62
O=C(NNS(=O)(=O)c1ccccc1[N+](=O)[O-])c1cc2ccccc2cc1O	TbMetRS inhib 34 | Tb MetRS conf 49 | Jurkat cytotox inactive | Tb MetRS inh FP 24
COC(=O)C1=C(C)N(Cc2ccc(C(F)(F)F)cc2)C(=NCc2ccc(C(F)(F)F)cc2)NC1c1ccccc1 (centres undefined)	none (no result: m5-HT2A agonist, AHR activator, AI-2 QS mod, bovine MsrA act, TbMetRS inhib)
Cc1cc(NS(=O)(=O)c2ccc(NC(=O)Nc3ccccc3)cc2)no1	TbMetRS inhib 8.4 | Tb MetRS conf 16 | Jurkat cytotox inactive | Tb MetRS inh FP inactive
CC(c1ccon1)N(C)Cc1cn[nH]c1-c1ccc(F)cc1F (centres undefined)	none
O=C(Cn1cc([N+](=O)[O-])ccc1=O)NCc1ccc(Cl)cc1Cl	TbMetRS inhib 9.1 | Tb MetRS conf 26 | Jurkat cytotox inactive | Tb MetRS inh FP inactive
CCC(C)N(C(=O)CSc1nnc(COc2ccccc2F)n1N)C1CCS(=O)(=O)C1 (centres undefined)	none
O=C(Cn1c(NCCO)nc2ccccc21)Nc1cccc(S(=O)(=O)N2CCCC2)c1	TbMetRS inhib 11 (no result: AI-2 QS mod) | Tb MetRS conf 48 | Jurkat cytotox inactive | Tb MetRS inh FP inactive
O=C(O)c1cccc(NC(=O)c2cn(-c3ccccc3)nc2-c2cc3ccccc3o2)c1	none
COC(=O)[C@]12C[C@H](CC(=O)NCCCN3CCCC3=O)C(=O)N(Cc3ccccc3)C1=C[C@H](C(C)C)O[C@@H]2C1CC1	none (no result: m5-HT2A agonist, AHR activator, AI-2 QS mod, bovine MsrA act, TbMetRS inhib)
O=C(CN(CC1CCCO1)C(=O)CNS(=O)(=O)c1ccccc1)NCCc1ccccc1 (centres undefined)	none
c1ccc(CCNc2ccnc3cc4ccccc4cc23)cc1	TbMetRS inhib 84 (no result: AHR activator) | Tb MetRS conf 92 | Jurkat cytotox 81 | Tb MetRS inh FP 83
COc1ccc(CCNC(=O)CCc2nc3ccccc3[nH]2)cc1OC	TbMetRS inhib 8.3 | Tb MetRS conf 11 | Jurkat cytotox inactive | Tb MetRS inh FP inactive
COc1ccccc1CCC(=O)Nc1cccc(S(=O)(=O)N2CCCCCC2)c1	TbMetRS inhib 5.7 | Tb MetRS conf 28 | Jurkat cytotox inactive | Tb MetRS inh FP inactive
Cc1ccc(-c2ccc(/C=N/NC(=S)Nc3ccccc3)o2)cc1[N+](=O)[O-]	none
CCOC(=O)c1cnc(-c2ccccc2)nc1N	none
CN(CC(=O)Nc1ccc(Cl)cc1)C(=O)c1cccc(S(=O)(=O)N(C)C)c1	TbMetRS inhib 9.1 | Tb MetRS conf 19 | Jurkat cytotox inactive | Tb MetRS inh FP inactive
Cc1cc(-c2ccc(Br)cc2)n[nH]1	none
CC(=O)c1cccc(NC(=O)C(C)N(C)CC(=O)Nc2ccc(Cl)cc2)c1 (centres undefined)	TbMetRS inhib 35 | Tb MetRS conf 53 | Jurkat cytotox inactive | Tb MetRS inh FP 25
O=C(CCCOc1ccc(Cl)cc1Cl)NCCc1nnc2ccccn12	AI-2 QS mod inconclusive, TbMetRS inhib 7.8 | Tb MetRS conf 19 | Jurkat cytotox inactive | Tb MetRS inh FP inactive
C[C@H](NC(=O)CCCOc1ccc(Cl)cc1Cl)c1nnc2ccccn12	TbMetRS inhib 7.4 | Tb MetRS conf 16 | Jurkat cytotox inactive | Tb MetRS inh FP inactive
CC1=C(C(=O)N2CCOCC2)CC(CC(=O)NCC2CCCCC2)C(=O)N1Cc1ccc(C(C)(C)C)cc1 (centres undefined)	none (no result: AHR activator, AI-2 QS mod)
COC(=O)c1cc2c(c3c4cc(F)ccc4n(S(=O)(=O)c4ccc(OC)cc4)c13)C(=O)N(C)C2	none (no result: m5-HT2A agonist, AHR activator, AI-2 QS mod, bovine MsrA act, TbMetRS inhib)
CN(C)C(CNC(=O)c1ccc2nccnc2c1)c1ccco1 (centres undefined)	none (no result: AI-2 QS mod)
